Experimental data taken from ChEMBL document CHEMBL3217420, “Design, synthesis and initial biological evaluation of a novel pladienolide analog scaffold” (Medchemcomm, 2011).
Activity calls are given as the source filed them. The rule behind the calls is not given here.

Columns and labels:
Type in all cases: functional, cell-based
[1] = tested on: MOLT-4; assay: Cytotoxicity in human MOLT4 cells assessed as growth inhibition after 72 hrs by XTT assay; settings: MOLT-4, 72 h
Summary of the method: (§1)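 XTT assay after 72 h continuous compound exposure. IC50 is the concentration that inhibits growth to 50% of the DMSO vehicle-treated control. It was calculated by sigmoidal fitting of dose-response curves. Values are mean ± standard error of 3 independent experiments.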

[2] = Cytotoxicity in human JeKo1 cells assessed as growth inhibition after 72 hrs by XTT assay; settings: JeKo-1, 72 h; summary of the method: as §1
[3] = tested on: SK-MEL-2; assay: Cytotoxicity in human SK-MEL-2 cells assessed as growth inhibition after 72 hrs by XTT assay; settings: SK-MEL-2, 72 h; summary of the method: as §1
[4] = tested on: MCF7; assay: Cytotoxicity in human MCF7 cells assessed as growth inhibition after 72 hrs by XTT assay; settings: MCF7, 72 h; summary of the method: as §1
[5] = tested on: NCI-H226; assay: Cytotoxicity in human NCI-H226 cells assessed as growth inhibition after 72 hrs by XTT assay; settings: NCI-H226, 72 h; summary of the method: as §1
[6] = tested on: PC-3; assay: Cytotoxicity in human PC3 cells assessed as growth inhibition after 72 hrs by XTT assay; settings: PC-3, 72 h; summary of the method: as §1
[7] = tested on: SK-MEL-2; assay: Modulation of MDM2 mRNA splicing in human SK-MEL-2 cells assessed as formation of two spliced MDM2 mRNA variants at 100 uM after 6 hrs by blotting assay
Summary of the method: (§2)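 SK-MEL-2 melanoma cells were exposed to DMSO vehicle or to the designated compound concentrations for 6 hours. MDM2 mRNA was then examined for the properly spliced form and for alternatively spliced variant forms.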

[8] = tested on: SK-MEL-2; assay: Modulation of MDM2 mRNA splicing in human SK-MEL-2 cells assessed as increase in properly spliced MDM2 mRNA at 10 to 25 uM after 6 hrs by blotting assay; summary of the method: as §2
[9] = tested on: SK-MEL-2; assay: Modulation of MDM2 mRNA splicing in human SK-MEL-2 cells assessed as increase in properly spliced MDM2 mRNA at 1 uM after 6 hrs by blotting assay; summary of the method: as §2
[10] = tested on: SK-MEL-2; assay: Modulation of MDM2 mRNA splicing in human SK-MEL-2 cells assessed as formation of two spliced MDM2 mRNA variants at 10 uM after 6 hrs by blotting assay; summary of the method: as §2
[11] = tested on: SK-MEL-2; assay: Modulation of MDM2 mRNA splicing in human SK-MEL-2 cells assessed as formation of two spliced MDM2 mRNA variants at 10 to 100 uM after 6 hrs by blotting assay; summary of the method: as §2
[12] = tested on: SK-MEL-2; assay: Modulation of MDM2 mRNA splicing in human SK-MEL-2 cells assessed as increase in properly spliced MDM2 mRNA at 10 to 100 uM after 6 hrs by blotting assay; summary of the method: as §2

Row | SMILES | IC50 [1] | IC50 [2] | IC50 [3] | IC50 [4] | IC50 [5] | IC50 [6] | Activity [7] | Activity [8] | Activity [9] | Activity [10] | Activity [11] | Activity [12]
1 | CC(=O)O[C@H]1/C=C/C[C@@H](/C(C)=C/C=C/CC[C@H]2O[C@@H]2C[C@H](C)O[Si](C)(C)C(C)(C)C)OC(=O)CCCC[C@@]1(C)O | 15.5 µM | 11.6 µM | 10.7 µM | 19.2 µM | > 20 µM | 18 µM | Active | Active | – | – | – | –
2 | CC(=O)O[C@H]1/C=C/C[C@@H](/C(C)=C/C=C/CC[C@H]2O[C@@H]2C[C@H](C)O)OC(=O)CCCC[C@@]1(C)O (mixture of isomers) | – | > 20 µM | > 20 µM | – | – | > 20 µM | – | – | – | – | – | –
3 | CC(/C=C/[C@H]1OC(C)(C)C[C@@]2(CO2)[C@@H]1O)=C\C[C@H]1OC[C@@H](NC(=O)/C=C\[C@H](C)OC(=O)C(C)C)CO1 | 0.66 µM | 0.29 µM | 0.7 µM | 1.69 µM | > 10 µM | 4.16 µM | – | – | Active | Active | – | –
4 | CC(=O)O[C@@H](C)/C=C\C(=O)N[C@H]1CC[C@@H](C/C=C(C)/C=C/[C@H]2OC(C)(C)C[C@@]3(CO3)[C@@H]2O)CC1 | 0.18 µM | 0.11 µM | 0.39 µM | 0.72 µM | > 10 µM | 2.02 µM | – | – | – | – | – | –
5 | COc1ccc(COC/C=C(\C)[C@@H]2C/C=C/[C@H](OC(C)=O)[C@](C)(O)CCCCC(=O)O2)cc1 | – | – | > 20 µM | – | – | – | – | – | – | – | inactive | Active
